Measurements reported in ChEMBL document CHEMBL3272173, “Synthesis and biological activity of peptide antagonists of luliberin (luteinizing hormone-releasing hormone)” (J Med Chem, 1979).
Where “and” joins values, the source holds several entries; their conditions need not be identical. Equal entries are not always repeated. Numbered stars: 1 amine (or outer) side, 2 acyl side, 3 side chain; on linkers, the order of the positions; unused ones are H or OH. Peptide text beside a SMILES is read from it. * marks the point of attachment. NHcHex = C1CCC(N*)CC1; CO = O=C([*:1])[*:2]

Key:
Rattus norvegicus [1] = experiment: Antiovulatory activity in CD rat assessed as blockade of ovulation at 1 mg, sc administered as six doses at 1200, 1230, 1300, 1350, 1400 and 1450 hrs during proestrus stage measured during estrus stage by dissecting microscopic analysis; assay type: functional
Procedure, shortened: (§1)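 Cycling Charles River CD rats were given six subcutaneous injections of analogue in 0.1 mL propylene glycol on the afternoon of proestrus, and controls received vehicle alone. Rats were killed the next morning (estrus). Ovulating animals were scored and ova in the oviducts were counted under a dissecting microscope.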

[2] = molecular target: T1, Gonadotropin-releasing hormone receptor (Rattus norvegicus) (UniProt P30969); experiment: In vitro antagonist activity at GNRHR in CD rat anterior pituitary gland assessed as inhibition of LH-RH-stimulated LH release at compound to LH-RH molar ratio of 1000 after 4 hrs by radioimmunoassay; conditions: concentration not given here
T1 sequence (whole entry): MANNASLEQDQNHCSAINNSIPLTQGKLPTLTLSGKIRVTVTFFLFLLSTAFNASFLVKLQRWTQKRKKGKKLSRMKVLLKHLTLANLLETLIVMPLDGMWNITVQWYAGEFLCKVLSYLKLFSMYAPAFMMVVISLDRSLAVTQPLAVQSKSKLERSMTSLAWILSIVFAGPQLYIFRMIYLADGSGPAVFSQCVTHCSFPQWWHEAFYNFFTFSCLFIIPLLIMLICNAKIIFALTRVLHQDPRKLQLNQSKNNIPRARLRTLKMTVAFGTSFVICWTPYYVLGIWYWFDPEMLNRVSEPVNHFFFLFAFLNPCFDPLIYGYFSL
Procedure, shortened: (§2)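 Anterior pituitaries from diestrus CD rats (200-250 g) were dissociated enzymatically (collagenase, hyaluronidase, then Viokase). Cells were cultured 4 days at 1.67 × 10^5 cells/mL in DME with 10% horse serum and 2.5% fetal calf serum, then washed serum-free. Duplicate cultures received LH-RH (2-5 × 10^-10 M) with a single analogue concentration in serum-free DME for 4 h at 37 °C. LH in the medium was measured by RIA and reported as % inhibition of LH-RH-stimulated release.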

Rattus norvegicus [3] = experiment: Antiovulatory activity in sc dosed CD rat assessed as blockade of ovulation administered as six doses at 1200, 1230, 1300, 1350, 1400 and 1450 hrs during proestrus stage measured during estrus stage by dissecting microscopic analysis; assay type: functional; procedure, shortened: as §1
[4] = molecular target: T1, Gonadotropin-releasing hormone receptor (Rattus norvegicus); experiment: In vitro antagonist activity at GNRHR in CD rat anterior pituitary gland assessed as ratio of molar concentration of compound to LH-RH for inhibition of LH-RH-stimulated LH release after 4 hrs by radioimmunoassay
Procedure, shortened: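 Monolayers were cultured 4 days from dissociated anterior pituitary cells of diestrus CD rats. They were exposed in duplicate to LH-RH (2-5 × 10^-10 M) plus multiple analogue concentrations in serum-free DME for 4 h at 37 °C. LH in the medium was measured by radioimmunoassay. The ED50 molar ratio is the analogue:LH-RH molar ratio giving 50% inhibition of LH-RH-stimulated LH release.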

[5] = molecular target: T1, Gonadotropin-releasing hormone receptor (Rattus norvegicus); experiment: In vitro antagonist activity at GNRHR in CD rat anterior pituitary gland assessed as inhibition of LH-RH-stimulated LH release at compound to LH-RH molar ratio of 200 after 4 hrs by radioimmunoassay; conditions: concentration not given here; procedure, shortened: as §2

SMILES | inhibition (INH) (Rattus norvegicus [1]) [%] | inhibition [2] [%] | ED50 (Rattus norvegicus [3]) [mg] | ED50 [4] [molar ratio] | inhibition [5]
CCNC(=O)[C@@H]1CCCN1C(=O)[C@H](CCCNC(=N)N)NC(=O)[C@H](CC(C)C)NC(=O)[C@@H](C)NC(=O)[C@H](Cc1ccc(O)cc1)NC(=O)[C@H](CO)NC(=O)[C@H](Cc1c[nH]c2ccccc12)NC(=O)[C@H](CCC(N)=O)NC(=O)OCc1ccccc1.Cl | 20 | 100 | >3 | – | –
CC(C)C[C@H](NC(=O)[C@@H](Cc1ccccc1)NC(=O)[C@H](Cc1ccc(O)cc1)NC(=O)[C@H](CO)NC(=O)[C@H](Cc1c[nH]c2ccccc12)NC(=O)[C@H](CCC(N)=O)NC(=O)OCc1ccccc1)C(=O)N[C@@H](CCCNC(=N)N)C(=O)N1CCC[C@H]1C(=O)NCC(N)=O | – | – | – | 22 | 83% and 93%
CC(=O)O.CCNC(=O)[C@@H]1CCCN1C(=O)[C@H](CCCNC(=N)N)NC(=O)[C@H](CC(C)C)NC(=O)[C@@H](CO)NC(=O)[C@H](Cc1ccc(O)cc1)NC(=O)[C@H](CO)NC(=O)[C@H](Cc1c[nH]c2ccccc12)NC(=O)[C@H](CCC(N)=O)NC(=O)OCc1ccccc1 | 0 | – | >1 | – | 50%
CC(C)C[C@H](NC(=O)CNC(=O)[C@H](Cc1ccc(O)cc1)NC(=O)[C@H](CO)NC(=O)[C@H](Cc1c[nH]c2ccccc12)NC(=O)[C@H](Cc1ccc(O)cc1)NC(=O)OCc1ccccc1)C(=O)N[C@@H](CCCNC(=N)N)C(=O)N1CCC[C@H]1C(=O)NCC(N)=O (HELM PEPTIDE1{[O=C(OCc1ccccc1)[*:2]].Y.W.S.Y.G.L.R.P.G.[am]}$$$$V2.0) | – | 16 | – | – | –
CC(C)C[C@H](NC(=O)CNC(=O)[C@H](Cc1ccc(O)cc1)NC(=O)[C@H](CO)NC(=O)[C@H](Cc1c[nH]c2ccccc12)NC(=O)[C@H](CCC(N)=O)NC(=O)OC(C)(C)C)C(=O)N[C@@H](CCCNC(=N)N)C(=O)N1CCC[C@H]1C(=O)NCC(N)=O (HELM PEPTIDE1{[CC(C)(C)OC(=O)[*:2]].Q.W.S.Y.G.L.R.P.G.[am]}$$$$V2.0) | – | 15 | – | – | –
CC(=O)O.CCNC(=O)[C@@H]1CCCN1C(=O)[C@H](CCCNC(=N)N)NC(=O)[C@H](CC(C)C)NC(=O)[C@@H](Cc1ccc(OC)cc1)NC(=O)[C@H](Cc1ccc(O)cc1)NC(=O)[C@H](CO)NC(=O)[C@H](Cc1c[nH]c2ccccc12)NC(=O)[C@H](COCc1ccccc1)NS(C)(=O)=O | 0 | – | >1 | – | 75%
CCNC(=O)CNC(=O)[C@@H]1CCCN1C(=O)[C@H](CCCNC(=N)N)NC(=O)[C@H](CC(C)C)NC(=O)CNC(=O)[C@H](Cc1ccc(O)cc1)NC(=O)[C@H](CO)NC(=O)[C@H](Cc1c[nH]c2ccccc12)NC(=O)[C@H](CCC(N)=O)NC(=O)OCc1ccccc1 (HELM PEPTIDE1{[O=C(OCc1ccccc1)[*:2]].Q.W.S.Y.G.L.R.P.G.[CCN[*:1]]}$$$$V2.0) | – | 40 | – | – | –
CC(C)C[C@H](NC(=O)CNC(=O)[C@H](Cc1ccc(O)cc1)NC(=O)[C@H](CO)NC(=O)[C@H](Cc1c[nH]c2ccccc12)NC(=O)[C@H](CC(N)=O)NC(=O)OCc1ccccc1)C(=O)N[C@@H](CCCNC(=N)N)C(=O)N1CCC[C@H]1C(=O)NCC(N)=O (HELM PEPTIDE1{[O=C(OCc1ccccc1)[*:2]].N.W.S.Y.G.L.R.P.G.[am]}$$$$V2.0) | – | 35 | – | – | –
CC(C)C[C@H](NC(=O)CNC(=O)[C@H](Cc1ccc(O)cc1)NC(=O)[C@H](CO)NC(=O)[C@H](Cc1c[nH]c2ccccc12)NC(=O)Cc1ccccc1)C(=O)N[C@@H](CCCNC(=N)N)C(=O)N1CCC[C@H]1C(=O)NCC(N)=O (HELM PEPTIDE1{[O=C(Cc1ccccc1)[*:2]].W.S.Y.G.L.R.P.G.[am]}$$$$V2.0) | – | 51 | – | – | –
CC(C)C[C@H](NC(=O)[C@@H](CO)NC(=O)[C@H](Cc1ccc(O)cc1)NC(=O)[C@H](CO)NC(=O)[C@H](Cc1c[nH]c2ccccc12)NC(=O)[C@H](COCc1ccccc1)NC(=O)OC(C)(C)C)C(=O)N[C@@H](CCCNC(=N)N)C(=O)N1CCC[C@H]1C(=O)NCC(N)=O.Cl | 0 | – | >1 | – | 68%
CC(C)C[C@H](NC(=O)CNC(=O)[C@H](Cc1ccc(O)cc1)NC(=O)[C@H](CO)NC(=O)[C@H](Cc1c[nH]c2ccccc12)NC(=O)NC1CCCCC1)C(=O)N[C@@H](CCCNC(=N)N)C(=O)N1CCC[C@H]1C(=O)NCC(N)=O ({NHcHex-CO}-WSYGLRPG-NH2) | – | 19 | – | – | –
CC(C)C[C@H](NC(=O)CNC(=O)[C@H](Cc1ccc(O)cc1)NC(=O)[C@H](CO)NC(=O)[C@H](Cc1c[nH]c2ccccc12)NC(=O)[C@H](CC(C)C)NC(=O)OCc1ccccc1)C(=O)N[C@@H](CCCNC(=N)N)C(=O)N1CCC[C@H]1C(=O)NCC(N)=O.Cl (HELM PEPTIDE1{[O=C(OCc1ccccc1)[*:2]].L.W.S.Y.G.L.R.P.G.[am]}$$$$V2.0) | 40 | 95 | >3 | 750 | –
CC[C@H](C)[C@H](NC(=O)OCc1ccccc1)C(=O)N[C@@H](Cc1c[nH]c2ccccc12)C(=O)N[C@@H](CO)C(=O)N[C@@H](Cc1ccc(O)cc1)C(=O)NCC(=O)N[C@@H](CC(C)C)C(=O)N[C@@H](CCCNC(=N)N)C(=O)N1CCC[C@H]1C(=O)NCC(N)=O.Cl (HELM PEPTIDE1{[O=C(OCc1ccccc1)[*:2]].I.W.S.Y.G.L.R.P.G.[am]}$$$$V2.0) | 20 | 70 | >1 | – | –
CC(=O)O.CC(C)C[C@H](NC(=O)[C@@H](Cc1ccccc1)NC(=O)[C@H](Cc1ccc(O)cc1)NC(=O)[C@H](CO)NC(=O)[C@H](Cc1c[nH]c2ccccc12)NC(=O)[C@H](CCC(N)=O)NC(=O)OCc1ccccc1)C(=O)N[C@@H](CCCNC(=N)N)C(=O)N1CCC[C@H]1C(=O)NCC(N)=O | 20 | – | >3 | – | –
CC(C)C[C@H](NC(=O)[C@@H](Cc1ccccc1)NC(=O)[C@H](Cc1ccc(O)cc1)NC(=O)[C@H](CO)NC(=O)[C@H](Cc1c[nH]c2ccccc12)NC(=O)[C@H](CCC(N)=O)NC(=O)OCc1ccccc1)C(=O)N[C@@H](CCCNC(=N)N)C(=O)N1CCC[C@H]1C(=O)NCC(N)=O.Cl | – | – | >1 | – | –
CC(C)C[C@H](NC(=O)CNC(=O)[C@H](Cc1ccc(O)cc1)NC(=O)[C@H](CO)NC(=O)[C@H](Cc1c[nH]c2ccccc12)NC(=O)[C@@H](NC(=O)OCc1ccccc1)C(C)C)C(=O)N[C@@H](CCCNC(=N)N)C(=O)N1CCC[C@H]1C(=O)NCC(N)=O (HELM PEPTIDE1{[O=C(OCc1ccccc1)[*:2]].V.W.S.Y.G.L.R.P.G.[am]}$$$$V2.0) | – | 48 | – | – | –
CC(C)C[C@H](NC(=O)[C@@H](Cc1ccc(O)cc1)NC(=O)[C@H](Cc1ccc(O)cc1)NC(=O)[C@H](CO)NC(=O)[C@H](Cc1c[nH]c2ccccc12)NC(=O)[C@@H](Cc1ccccc1)NC(=O)OCc1ccccc1)C(=O)N[C@@H](CCCNC(=N)N)C(=O)N1CCC[C@H]1C(=O)NCC(N)=O.Cl | 0 | – | >1 | – | 83%
CC(C)C[C@H](NC(=O)CNC(=O)[C@H](Cc1ccc(O)cc1)NC(=O)[C@H](CO)NC(=O)[C@H](Cc1c[nH]c2ccccc12)NC(=O)[C@H](CCC(N)=O)NC=O)C(=O)N[C@@H](CCCNC(=N)N)C(=O)N1CCC[C@H]1C(=O)NCC(N)=O (HELM PEPTIDE1{[O=C[*:2]].Q.W.S.Y.G.L.R.P.G.[am]}$$$$V2.0) | – | 0 | – | – | –
CCNC(=O)[C@@H]1CCCN1C(=O)[C@H](CCCNC(=N)N)NC(=O)[C@H](CC(C)C)NC(=O)[C@H](NC(=O)[C@H](Cc1ccc(O)cc1)NC(=O)[C@H](CO)NC(=O)[C@H](Cc1c[nH]c2ccccc12)NC(=O)[C@H](CCC(N)=O)NC(=O)OCc1ccccc1)[C@@H](O)c1ccccc1.Cl | 100 | – | 0.4 | – | –
CCNC(=O)[C@@H]1CCCN1C(=O)[C@H](CCCNC(=N)N)NC(=O)[C@H](CC(C)C)NC(=O)CNC(=O)[C@H](Cc1ccc(O)cc1)NC(=O)[C@H](CO)NC(=O)[C@H](Cc1c[nH]c2ccccc12)NC(=O)[C@H](CC(C)C)NC(=O)OCc1ccccc1.Cl | 20 | 81 | >1 | – | –
